In ChEMBL document CHEMBL3244360, “Usnic acid derivatives as potential antineoplastic agents” (J Med Chem, 1979):
Active and inactive are the calls of the source. No cut-off for these calls is given here.

Key:
[1] = Octanol-water partition coefficient, log P of the compound by high-performance liquid chromatography; format: physicochemical
P388 [2] = test: Antitumor activity against mouse P388 cells allografted in mouse assessed as host median survival time at 12 mg/kg/day, ip administered as gum acacia suspension on days 1 to 9 relative to control; format: functional; conditions: route intraperitoneal
Summary of the method: (§1)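 Tumored mice got the compound intraperitoneally as a gum acacia suspension once daily on days 1-9 (nine injections), with doses in (mg/kg)/day. Read-out was T/C, the median survival time of treated over control animals as a percentage. Dose-response assays were generally run in duplicate, and the highest T/C per assay is reported with its dose.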

P388 [3] = test: Antitumor activity against mouse P388 cells allografted in mouse assessed as host median survival time at 25 mg/kg/day, ip administered as gum acacia suspension on days 1 to 9 relative to control; format: functional; conditions: route intraperitoneal; summary of the method: as §1
[4] = Antitumor activity against mouse LCC cells allografted in mouse assessed as host median survival time at 50 mg/kg/day, ip administered as gum acacia suspension on days 1 to 9 relative to control; format: functional, Lewis lung carcinoma; conditions: route intraperitoneal; summary of the method: as §1
[5] = Antitumor activity against mouse LCC cells allografted in mouse assessed as host median survival time at 100 mg/kg/day, ip administered as gum acacia suspension on days 1 to 9 relative to control; format: functional, Lewis lung carcinoma; conditions: route intraperitoneal; summary of the method: as §1
L1210 = test: Growth inhibition of mouse L1210 cells at 0.14 umol/ml after 23 to 46 hrs by coulter counter analysis; format: functional, cell-based
Summary of the method: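 L1210 cells grown in RPMI 1630 with 16.7% heat-inactivated fetal calf serum and gentamicin 40 µg/mL. Exponentially growing cells were washed and seeded at 1 × 10^5 cells/mL. Drug was added in Me2SO to a final 1.39 ± 0.17 × 10^-7 mol/mL with continuous exposure at 37 °C. Coulter counts at 23 and 46 h gave percent inhibition versus untreated control.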

P388 [6] = test: Antitumor activity against mouse P388 cells allografted in mouse assessed as host median survival time at 6 mg/kg/day, ip administered as gum acacia suspension on days 1 to 9 relative to control; format: functional; conditions: route intraperitoneal; summary of the method: as §1
P388 [7] = test: Antitumor activity against mouse P388 cells allografted in mouse assessed as host median survival time at 200 mg/kg/day, ip administered as gum acacia suspension on days 1 to 9 relative to control; format: functional; conditions: route intraperitoneal; summary of the method: as §1
[8] = Antitumor activity against mouse LCC cells allografted in mouse assessed as host median survival time at 25 mg/kg/day, ip administered as gum acacia suspension on days 1 to 9 relative to control; format: functional, Lewis lung carcinoma; conditions: route intraperitoneal; summary of the method: as §1
P388 [9] = test: Antitumor activity against mouse P388 cells allografted in mouse assessed as host median survival time at 100 mg/kg/day, ip administered as gum acacia suspension on days 1 to 9 relative to control; format: functional; conditions: route intraperitoneal; summary of the method: as §1
[10] = Antitumor activity against mouse LCC cells allografted in mouse assessed as host median survival time at 6 mg/kg/day, ip administered as gum acacia suspension on days 1 to 9 relative to control; format: functional, Lewis lung carcinoma; conditions: route intraperitoneal; summary of the method: as §1
[11] = Antitumor activity against mouse LCC cells allografted in mouse assessed as host median survival time at 12 mg/kg/day, ip administered as gum acacia suspension on days 1 to 9 relative to control; format: functional, Lewis lung carcinoma; conditions: route intraperitoneal; summary of the method: as §1
P388 [12] = test: Antitumor activity against mouse P388 cells allografted in mouse assessed as host median survival time at 50 mg/kg/day, ip administered as gum acacia suspension on days 1 to 9 relative to control; format: functional; conditions: route intraperitoneal; summary of the method: as §1
[13] = Antitumor activity against mouse LCC cells allografted in mouse assessed as host median survival time at 3 mg/kg/day, ip administered as gum acacia suspension on days 1 to 9 relative to control; format: functional, Lewis lung carcinoma; conditions: route intraperitoneal; summary of the method: as §1
[14] = Antineoplastic activity against mouse LCC cells allografted in mouse assessed as increase in host life span at 20 to 200 mg/kg relative to control; format: functional, Lewis lung carcinoma; conditions: dose mg/kg 20-200
[15] = Solubility of the compound in water at 25 degC measured per 100 ml; format: physicochemical; conditions: buffer
[16] = Solubility of the compound in ethanol at 25 degC measured per 100 ml; format: physicochemical
[17] = Antitumor activity against mouse LCC cells allografted in mouse assessed as host median survival time at 200 mg/kg/day, ip administered as gum acacia suspension on days 1 to 9 relative to control; format: functional, Lewis lung carcinoma; conditions: route intraperitoneal; summary of the method: as §1

SMILES	logP [1]	T/C (P388 [3]) [%]	T/C [4] [%]	growth inhibition (GI) (L1210)	T/C (P388 [9]) [%]	also measured
C=C1c2c(O)c(C)c(O)c(C(C)=O)c2OC12C=C(C(=O)O)C(=O)C2 (configuration not stated)	1.3	108	127			T/C (P388 [2]): 112%; T/C [5]: 109%
CC(=O)c1c(O)c(C)c(O)c2c1OC1=Cc3c(c(C)nn3-c3ccccc3)C(=O)C12C (configuration not stated)	3.2			Active		T/C (P388 [6]): 122%; T/C (P388 [7]): 110%; T/C [8]: 111%; T/C [5]: 108%
CC(=O)Oc1c(C)c(O)c(C(C)=O)c2c1C1(C)C(=O)C(C(C)=O)=C(O)C=C1O2 (configuration not stated)	2.7		112	Active		T/C (P388 [7]): 113%; T/C [8]: 118%
CC(=O)c1c(O)c(C)c(O)c2c1OC1=CC(=O)c3c(C)noc3C12C (configuration not stated)				Active	114	T/C [10]: 112%; T/C [11]: 117%
CC(=O)c1c(O)c(C)c(O)c2c1OC1=CC(=O)/C(=C(\C)N)C(=O)C12C (configuration not stated)	3.2		111	Active		T/C (P388 [6]): 107%; T/C [10]: 110%
COC12CC(O)=C(C(C)=O)C(=O)C1(C)c1c(O)c(C)c(O)c(C(C)=O)c1O2 (mixture of isomers)	2.3	128	106	Active		T/C (P388 [12]): 122%; T/C [8]: 122%
CC(=O)C1=C(O)CC2Oc3c(C(C)=O)c(O)c(C)c(O)c3C2(C)C1=O (configuration not stated)	2.4	118	107	Active	128	T/C [11]: 107%
CC(=O)Oc1c(C)c(OC(C)=O)c2c(c1C(C)=O)OC1CC(=O)C(C(C)=O)=C(O)C21C (mixture of isomers)	2.3	108	114	Active		T/C (P388 [12]): 112%; T/C [13]: 104%
CC(=O)C1=C(O)C=C2Oc3c(C(C)=O)c(O)c(C)c(O)c3[C@]2(C)C1=O [(-)-USNIC ACID]	2.88			Active	141	Activity [14]: 35%; solubility [15]: < 10 mg; solubility [16]: 20 mg
CC(=O)c1c(O)c(C)c(O)c2c1OC1=Cc3onc(C)c3C(=O)C12C (configuration not stated)			111		104	
CC(=O)Oc1c(C)c(OC(C)=O)c2c(c1C(C)=O)OC1=CC(O)=C(C(C)=O)C(=O)C12C (configuration not stated)	2.5			Active		T/C (P388 [6]): 115%; T/C (P388 [7]): 144%; T/C [10]: 111%; T/C [11]: 117%
COC12CC(O)=C(C(C)=O)C(=O)C1(C)c1c(OC(C)=O)c(C)c(O)c(C(C)=O)c1O2 (mixture of isomers)	2.6	106	108	Active	124	
CC(=O)C1=C(O)C=C2Oc3c(C(C)=O)c(O[C@@H]4O[C@H](CO)[C@@H](O)[C@H](O)[C@H]4O)c(C)c(O)c3C2(C)C1=O (some centres not stated)	0.56	102				T/C (P388 [12]): 108%
CC(=O)c1c(O[C@@H]2O[C@H](CO)[C@@H](O)[C@H](O)[C@H]2O)c(C)c(O)c2c1OC1=CC(=O)/C(=C(/C)N)C(=O)C12C (some centres not stated)		108				T/C (P388 [2]): 104%
CC(=O)c1c(O)c(C)c(O)c2c1OC1=Cc3c(c(C)nn3C)C(=O)C12C (configuration not stated)	2.8			Active		T/C (P388 [12]): 118%; T/C [11]: 103%; T/C [17]: 112%
